Series [1] is described as follows: Stability in PBS measured by LC-MS/MS analysis. Format: physicochemical. The conditions noted are these: buffer. Put shortly:
(§1)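 Analyte at 1 μM in PBS or in pooled human plasma, incubated at 37 °C for 0, 30, 60 and 120 min, in triplicate. Internal standard verapamil added, mixture centrifuged, supernatant dried and redissolved. Analyte quantified by LC-MS/MS. Half-life taken from the slope of ln(concentration) versus time. Ketoprofen ethyl ester served as plasma activity reference.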

Series [2] in a line: Stability in human plasma assessed as half-life measured by LC-MS/MS analysis. Format: ADME, cell-free. Put shortly:
as §1

Series [3] addresses T1, ATP-dependent translocase ABCB1 (Homo sapiens, UniProt P08183). Put plainly: Inhibition of P-gp in human A549 cells overexpressing P-gp assessed as Vmax at 3 uM in presence of 0 to 100 uM doxorubicin […]. The conditions noted are these: a549, 3 µM. Format: cell-based. The essentials:
(§2)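 Cells incubated 20 min with 0–100 μM doxorubicin, alone or with compound at 1 or 3 μM. A parallel set was left a further 10 min at 37 °C, then intracellular drug measured. Doxorubicin extruded (nmol/min/mg protein) plotted against initial concentration and fitted to Michaelis–Menten to give Vmax and Km. Mean ± SD.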

For series [4], the target named is T1, ATP-dependent translocase ABCB1. Put plainly: Inhibition of P-gp in doxorubicin-resistant human HT-29 cells overexpressing P-gp assessed as Vmax at 1 uM in presence of 0 to 100 uM doxorubicin […]. Format: cell-based. The following applies: ht-29, 1 µM. Put shortly: as §2
Series [5] shares this target. Put plainly: Inhibition of P-gp in doxorubicin-resistant carbonic anhydrase knockout human A549 cells overexpressing P-gp assessed as Vmax at 3 uM in presence of 0 to 100 uM doxorubicin […]. The following applies: a549, 3 µM. Format: cell-based. Put shortly:
as §2

The target is the same in series [6]. Put plainly: Inhibition of P-gp in doxorubicin-resistant human A549 cells overexpressing P-gp assessed as Vmax at 1 uM in presence of 0 to 100 uM doxorubicin […]. The conditions noted are these: a549, 1 µM. Format: cell-based. The essentials: as §2
For series [7] the target is unchanged. Nature of the series: Inhibition of P-gp in human A549 cells overexpressing P-gp assessed as Vmax at 1 uM in presence of 0 to 100 uM doxorubicin […]. The conditions noted are these: a549, 1 µM. Format: cell-based. Put shortly:
as §2

Series [8] shares this target. Nature of the series: Inhibition of P-gp in doxorubicin-resistant carbonic anhydrase knockout human A549 cells overexpressing P-gp assessed as Vmax at 1 uM in presence of 0 to 100 uM doxorubicin […]. It is filed as cell-based. The conditions noted are these: a549, 1 µM. Put shortly: as §2
The target is the same in series [9]. Nature of the series: Inhibition of P-gp in human HT-29 cells overexpressing P-gp assessed as Vmax at 1 uM in presence of 0 to 100 uM doxorubicin […]. It is filed as cell-based. The conditions noted are these: ht-29, 1 µM. The essentials: as §2
Series [10] has the same target. Nature of the series: Inhibition of P-gp in human HT-29 cells overexpressing P-gp assessed as Vmax at 3 uM in presence of 0 to 100 uM doxorubicin […]. Format: cell-based. The following applies: ht-29, 3 µM. Put shortly:
as §2

For series [11] the target is unchanged. Nature of the series: Inhibition of P-gp in doxorubicin-resistant human A549 cells overexpressing P-gp assessed as increase in doxorubicin retention 3 uM in presence of 5 uM doxorubicin measured after 24 hrs by spectrophotometric method. Format: cell-based. The following applies: a549, 24 h. Put shortly:
(§3)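 Resistant cells (wild-type, P-gp KO or hCA XII KO; KO lines selected with 1 μg/mL puromycin) exposed to 5 μM doxorubicin alone or with test compound at 1 or 3 μM. Cells washed, trypsinized and extracted in ethanol/0.3 N HCl. Doxorubicin fluorescence read at ex 475/em 553 nm and converted to nmol/mg cell protein with a calibration curve. Mean ± SD, n = 3.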

For series [12] the target is unchanged. Nature of the series: Inhibition of P-gp in doxorubicin-resistant human HT-29 cells overexpressing P-gp assessed as Vmax at 3 uM in presence of 0 to 100 uM doxorubicin […]. Format: cell-based. The conditions noted are these: ht-29, 3 µM. The essentials:
as §2

The target is the same in series [13]. Put plainly: Inhibition of P-gp in doxorubicin-resistant carbonic anhydrase knockout human HT-29 cells overexpressing P-gp assessed as Vmax at 1 uM in presence of 0 to 100 uM doxorubicin […]. The conditions noted are these: ht-29, 1 µM. It is filed as cell-based. Put shortly: as §2
Series [14] has the same target. Nature of the series: Inhibition of P-gp in doxorubicin-resistant human HT-29 cells overexpressing P-gp assessed as increase in doxorubicin retention 3 uM in presence of 5 uM doxorubicin measured after 24 hrs by spectrophotometric method. Format: cell-based. The conditions noted are these: ht-29, 24 h. Put shortly:
as §3

For series [15] the target is unchanged. Put plainly: Inhibition of P-gp in doxorubicin-resistant human A549 cells overexpressing P-gp assessed as Vmax at 3 uM in presence of 0 to 100 uM doxorubicin […]. It is filed as cell-based. The following applies: a549, 3 µM. The essentials: as §2
For series [16] the target is unchanged. Put plainly: Inhibition of P-gp in doxorubicin-resistant human HT-29 cells overexpressing P-gp assessed as increase in doxorubicin retention 1 uM in presence of 5 uM doxorubicin measured after 24 hrs by spectrophotometric method. It is filed as cell-based. The following applies: ht-29, 24 h. The essentials: as §3
Series [17] has the same target. Nature of the series: Inhibition of P-gp in doxorubicin-resistant human A549 cells overexpressing P-gp assessed as increase in doxorubicin retention 1 uM in presence of 5 uM doxorubicin measured after 24 hrs by spectrophotometric method. Format: cell-based. The following applies: a549, 24 h. The essentials: as §3
Series [18] has the same target. Nature of the series: Inhibition of P-gp in doxorubicin-resistant carbonic anhydrase knockout human HT-29 cells overexpressing P-gp assessed as Vmax at 3 uM in presence of 0 to 100 uM doxorubicin […]. It is filed as cell-based. The conditions noted are these: ht-29, 3 µM. The essentials:
as §2

T1 sequence (P08183 whole entry): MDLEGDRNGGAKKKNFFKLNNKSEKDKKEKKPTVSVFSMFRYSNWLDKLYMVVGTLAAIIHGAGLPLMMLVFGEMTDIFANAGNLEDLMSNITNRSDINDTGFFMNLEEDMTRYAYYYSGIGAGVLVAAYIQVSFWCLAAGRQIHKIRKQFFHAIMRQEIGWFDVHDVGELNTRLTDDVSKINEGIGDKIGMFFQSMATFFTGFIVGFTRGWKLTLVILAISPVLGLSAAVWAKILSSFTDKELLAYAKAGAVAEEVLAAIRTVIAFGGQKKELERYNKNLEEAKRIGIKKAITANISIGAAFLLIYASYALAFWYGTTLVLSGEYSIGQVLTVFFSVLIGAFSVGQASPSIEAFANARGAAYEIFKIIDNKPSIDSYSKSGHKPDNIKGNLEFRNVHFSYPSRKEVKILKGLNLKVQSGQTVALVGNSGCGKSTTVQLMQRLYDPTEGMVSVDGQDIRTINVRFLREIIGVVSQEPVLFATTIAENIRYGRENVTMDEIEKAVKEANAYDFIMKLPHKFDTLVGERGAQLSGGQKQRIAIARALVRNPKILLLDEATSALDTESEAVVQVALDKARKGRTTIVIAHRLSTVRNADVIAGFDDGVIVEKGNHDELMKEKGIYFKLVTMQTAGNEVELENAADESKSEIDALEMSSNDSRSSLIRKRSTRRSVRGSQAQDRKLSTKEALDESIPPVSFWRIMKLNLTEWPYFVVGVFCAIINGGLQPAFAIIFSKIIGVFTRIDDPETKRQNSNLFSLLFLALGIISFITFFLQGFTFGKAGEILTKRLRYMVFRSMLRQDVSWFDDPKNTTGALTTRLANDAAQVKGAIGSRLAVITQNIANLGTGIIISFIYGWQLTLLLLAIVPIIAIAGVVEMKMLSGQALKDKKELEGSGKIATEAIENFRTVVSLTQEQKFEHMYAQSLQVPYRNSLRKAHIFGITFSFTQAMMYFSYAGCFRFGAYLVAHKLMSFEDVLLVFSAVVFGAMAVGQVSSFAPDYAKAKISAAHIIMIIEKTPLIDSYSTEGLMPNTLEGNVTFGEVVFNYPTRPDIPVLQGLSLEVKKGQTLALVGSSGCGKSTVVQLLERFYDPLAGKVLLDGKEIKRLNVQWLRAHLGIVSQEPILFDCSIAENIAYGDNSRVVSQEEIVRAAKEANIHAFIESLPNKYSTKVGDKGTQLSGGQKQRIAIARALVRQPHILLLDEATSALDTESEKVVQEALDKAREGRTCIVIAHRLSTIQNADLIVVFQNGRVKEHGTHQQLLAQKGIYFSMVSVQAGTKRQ

Take `COc1cc(/C=C/C(=O)OCCCCCCN(CCCOC(=O)c2c3ccccc3cc3ccccc23)CCCOc2ccc3ccc(=O)oc3c2)cc(OC)c1OC`: the Stability result in series [1] and in [2] was “Stable” throughout.
With `COc1cc(/C=C/C(=O)OCCCN(CCCCCOC(=O)c2cc(OC)c(OC)c(OC)c2)CCCOc2ccc3ccc(=O)oc3c2)cc(OC)c1OC`, the Stability entry in series [1] and in series [2] was “Stable” each time.
With `COc1cc(/C=C/C(=O)OCCCN(CCCCCCOC(=O)c2c3ccccc3cc3ccccc23)CCCOc2ccc3ccc(=O)oc3c2)cc(OC)c1OC`, the Stability entry in series [1] and in series [2] was “Stable” each time.
With `COc1cc(C(=O)OCCCCCCN(CCCOC(=O)c2c3ccccc3cc3ccccc23)CCCOc2ccc3ccc(=O)oc3c2)cc(OC)c1OC`, the Stability entry in series [1] and in series [2] was “Stable” in each case.
For the compound `O=C(OCCCCCN(CCCOC(=O)c1c2ccccc2cc2ccccc12)CCCOc1ccc2ccc(=O)oc2c1)c1c2ccccc2cc2ccccc12`, the Stability result in series [1] and in [2] was “Stable” each time.
With `COc1cc(C(=O)OCCCN(CCCCCOC(=O)c2c3ccccc3cc3ccccc23)CCCOc2ccc3ccc(=O)oc3c2)cc(OC)c1OC`, the Stability entry in [1] and in series [2] was “Stable” each time.
As for `COc1cc(C(=O)OCCCN(CCCCCCOC(=O)c2c3ccccc3cc3ccccc23)CCCOc2ccc3ccc(=O)oc3c2)cc(OC)c1OC`, the Stability result in series [1] and in series [2] was “Stable” throughout.
As to `COc1cc(/C=C/C(=O)OCCCN(CCCCCCOC(=O)c2cc(OC)c(OC)c(OC)c2)CCCOc2ccc3ccc(=O)oc3c2)cc(OC)c1OC`, the Stability entry in [1] and in series [2] was “Stable” in each case.
As to `COc1cc(/C=C/C(=O)OCCCCCN(CCCOC(=O)c2cc(OC)c(OC)c(OC)c2)CCCOc2ccc3ccc(=O)oc3c2)cc(OC)c1OC`, the Stability result in [1] and in series [2] was “Stable” in each case.
Regarding `O=C(OCCCCCCCN(CCCOC(=O)c1c2ccccc2cc2ccccc12)CCCOc1ccc2ccc(=O)oc2c1)c1c2ccccc2cc2ccccc12`, the Stability result in series [1] and in series [2] was “Stable” in each case.
Take `COc1cc(/C=C/C(=O)OCCCCCN(CCCOC(=O)c2c3ccccc3cc3ccccc23)CCCOc2ccc3ccc(=O)oc3c2)cc(OC)c1OC`: the Stability result in series [1] and in [2] was “Stable” each time.
Take `COc1cc(/C=C/C(=O)OCCCN(CCCCCCCOC(=O)c2c3ccccc3cc3ccccc23)CCCOc2ccc3ccc(=O)oc3c2)cc(OC)c1OC`: the Stability result in series [1] and in series [2] was “Stable” throughout.
`COc1cc(C(=O)OCCCCCCCN(CCCOC(=O)c2c3ccccc3cc3ccccc23)CCCOc2ccc3ccc(=O)oc3c2)cc(OC)c1OC`: the Stability entry in series [1] and in series [2] was “Stable” each time.
As to `COc1cc(C(=O)OCCCCCCN(CCCOC(=O)c2cc(OC)c(OC)c(OC)c2)CCCOc2ccc3ccc(=O)oc3c2)cc(OC)c1OC`, the Vmax (in general, the rate approached at saturating substrate) in [3] worked out at 2.41 µmol/min; in [4] it was 4.73 µmol/min; in series [5] it was 2.92 µmol/min; in series [6], 5.27 µmol/min; in series [7], 2.43 µmol/min; in series [8] it was 3.6 µmol/min. Also, the Vmax in series [9] was determined as 3.21 µmol/min; in [10], 3.28 µmol/min; in [12], 3.8 µmol/min; in series [13] it was 4.27 µmol/min; in series [15] it was 4.14 µmol/min; in series [18] it was 3.45 µmol/min. The Stability entry in series [1] and in [2] was “Stable” throughout. In addition, the “inhibition (INH)” value in [11], in series [14], in series [16] and in series [17] was “Active” in each case.
For `COc1cc(C(=O)OCCCCCCCN(CCCOC(=O)c2cc(OC)c(OC)c(OC)c2)CCCOc2ccc3ccc(=O)oc3c2)cc(OC)c1OC`, the Stability entry in series [1] and in series [2] was “Stable” each time.
`COc1cc(/C=C/C(=O)OCCCCCCCN(CCCOC(=O)/C=C/c2cc(OC)c(OC)c(OC)c2)CCCOc2ccc3ccc(=O)oc3c2)cc(OC)c1OC`: the Stability entry in [1] and in [2] was “Stable” in each case.
As for `COc1cc(/C=C/C(=O)OCCCCCCCN(CCCOC(=O)c2cc(OC)c(OC)c(OC)c2)CCCOc2ccc3ccc(=O)oc3c2)cc(OC)c1OC`, the Stability result in series [1] and in [2] was “Stable” in each case.
As for `COc1cc(/C=C/C(=O)OCCCCCCN(CCCOC(=O)c2cc(OC)c(OC)c(OC)c2)CCCOc2ccc3ccc(=O)oc3c2)cc(OC)c1OC`, the Stability result in series [1] and in [2] was “Stable” each time.
With `COc1cc(/C=C/C(=O)OCCCN(CCCCCOC(=O)c2c3ccccc3cc3ccccc23)CCCOc2ccc3ccc(=O)oc3c2)cc(OC)c1OC`, the Stability entry in series [1] and in series [2] was “Stable” each time.
Regarding `COc1cc(/C=C/C(=O)OCCCCCCN(CCCOC(=O)/C=C/c2cc(OC)c(OC)c(OC)c2)CCCOc2ccc3ccc(=O)oc3c2)cc(OC)c1OC`, the Stability entry in [1] and in [2] was “Stable” each time.
For the compound `COc1cc(/C=C/C(=O)OCCCCCCCN(CCCOC(=O)c2c3ccccc3cc3ccccc23)CCCOc2ccc3ccc(=O)oc3c2)cc(OC)c1OC`, the Stability entry in series [1] and in series [2] was “Stable” each time.
Take `COc1cc(/C=C/C(=O)OCCCCCN(CCCOC(=O)/C=C/c2cc(OC)c(OC)c(OC)c2)CCCOc2ccc3ccc(=O)oc3c2)cc(OC)c1OC`: the Stability entry in series [1] and in series [2] was “Stable” in each case.
On to `COc1cc(C(=O)OCCCN(CCCCCCCOC(=O)c2c3ccccc3cc3ccccc23)CCCOc2ccc3ccc(=O)oc3c2)cc(OC)c1OC`, for which the Stability result in [1] and in [2] was “Stable” throughout.
Regarding `O=C(OCCCCCCN(CCCOC(=O)c1c2ccccc2cc2ccccc12)CCCOc1ccc2ccc(=O)oc2c1)c1c2ccccc2cc2ccccc12`, the Stability result in series [1] and in [2] was “Stable” each time.
`COc1cc(C(=O)OCCCCCN(CCCOC(=O)c2c3ccccc3cc3ccccc23)CCCOc2ccc3ccc(=O)oc3c2)cc(OC)c1OC`: the Stability entry in series [1] and in series [2] was “Stable” in each case.
In the case of `COc1cc(/C=C/C(=O)OCCCN(CCCCCCCOC(=O)c2cc(OC)c(OC)c(OC)c2)CCCOc2ccc3ccc(=O)oc3c2)cc(OC)c1OC`, the Stability result in series [1] and in series [2] was “Stable” each time.

The record behind these values is ChEMBL document CHEMBL5214983, “New Dual P-Glycoprotein (P-gp) and Human Carbonic Anhydrase XII (hCA XII) Inhibitors as Multidrug Resistance (MDR) Reversers in Cancer Cells” (J Med Chem, 2022).
